{"data": "Measurements collected from several papers", "KIT V559D": "Mast/stem cell growth factor receptor Kit (KIT, Homo sapiens, UniProt P10721, V559D)", "KIT D816V": "Mast/stem cell growth factor receptor Kit (KIT, Homo sapiens, UniProt P10721, D816V)", "KIT V559D/V654A": "Mast/stem cell growth factor receptor Kit (KIT, Homo sapiens, UniProt P10721, V559D/V654A)", "KIT": "Mast/stem cell growth factor receptor Kit (KIT, Homo sapiens, UniProt P10721)", "KIT T670I/V559D": "Mast/stem cell growth factor receptor Kit (KIT, Homo sapiens, UniProt P10721, T670I/V559D)", "KIT autoinhibited": "Mast/stem cell growth factor receptor Kit, autoinhibited (KIT, Homo sapiens, UniProt P10721)", "KIT D816H": "Mast/stem cell growth factor receptor Kit (KIT, Homo sapiens, UniProt P10721, D816H)", "KIT A829P": "Mast/stem cell growth factor receptor Kit (KIT, Homo sapiens, UniProt P10721, A829P)"}
{"SMILES": "C[C@@]1(Cc2ccc(C#N)cc2)C(=O)N(c2cc(Cl)cc(Cl)c2)c2ncc(C(=O)NC3(c4nc(C5CCC5)no4)CC3)n21", "target": "KIT V559D", "test": "cell-free assay, competition with immobilised ligand", "conditions": "1 µM", "remaining binding [%]": 99}
{"SMILES": "COc1ncc2cc3ccccc3nc2c1C#N", "target": "KIT V559D", "test": "cell-free assay, competition with immobilised ligand", "conditions": "5 µM", "remaining binding [%]": 94}
{"SMILES": "CC(C)(C)c1ccc(-c2nc(CBr)nn2-c2cccc(O)c2)cc1", "target": "KIT D816V", "test": "cell-free assay, competition with immobilised ligand", "conditions": "10 µM", "remaining binding [%]": 95}
{"SMILES": "COc1cnc(Nc2cccc(S(N)(=O)=O)c2)nc1N1CCN(c2ccccc2)CC1", "target": "KIT V559D", "test": "binding, competition with immobilised ligand", "conditions": "1 µM", "remaining binding [%]": 94}
{"SMILES": "O=C(Nc1cccnn1)N1CC(C/C=C/c2cncc(Oc3ccc(C(F)(F)F)cn3)n2)C1", "target": "KIT V559D/V654A", "test": "cell-free assay, competition with immobilised ligand", "conditions": "1 µM", "remaining binding [%]": 100}
{"SMILES": "CN(C)c1nccc(-c2cnc3ncccn23)n1", "target": "KIT", "test": "binding", "conditions": "1 µM", "remaining binding [%]": 69}
{"SMILES": "O=C(Nc1cccnn1)N1CCC(=Cc2cccc(Oc3ccc(C(F)(F)F)cn3)c2)CC1", "target": "KIT T670I/V559D", "test": "cell-free assay, competition with immobilised ligand", "conditions": "1 µM", "remaining binding [%]": 96}
{"SMILES": "CN(C)c1ncc(F)c(-c2cnn3ncccc23)n1", "target": "KIT autoinhibited", "test": "binding", "conditions": "1 µM", "remaining binding [%]": 73}
{"SMILES": "CN1CCN(c2ccc(Nc3nccc(-c4cccc([N+](=O)[O-])c4)n3)cc2C(F)(F)F)CC1", "target": "KIT D816V", "test": "binding", "conditions": "10 µM", "remaining binding [%]": 1.1}
{"SMILES": "COc1cc(-c2cn(C3CCc4c(F)cccc4N(CC(F)(F)F)C3=O)nn2)ccc1-n1cnc(C)c1 (stereo not drawn)", "target": "Mast/stem cell growth factor receptor Kit (KIT, Homo sapiens, UniProt P10721, L576P)", "test": "cell-free assay, competition with immobilised ligand", "conditions": "1 µM", "remaining binding [%]": 100}
{"SMILES": "C[C@@H](c1ccc(-n2cnc3c(N)ncnc32)cc1)N1CCc2nn(C)c(Cc3ccccc3)c2C1=O", "target": "KIT V559D", "test": "binding, competition with immobilised ligand", "conditions": "0.1 µM", "remaining binding [%]": 32}
{"SMILES": "O=C(c1ccc(Nc2ncc(Cl)c(-c3cc4ccccc4s3)n2)cc1)N1CCC(N2CCCC2)CC1", "target": "KIT autoinhibited", "test": "binding, competition with immobilised ligand", "conditions": "1 µM", "remaining binding [%]": 74}
{"SMILES": "CN1CCN(c2ccc(Nc3nccc(-c4ccccc4)n3)cc2C(F)(F)F)CC1", "target": "KIT D816V", "test": "binding", "conditions": "10 µM", "remaining binding [%]": 6.8}
{"SMILES": "Cc1cnn2ncc(-c3ccnc(N(C)C)n3)c2c1", "target": "KIT T670I/V559D", "test": "binding", "conditions": "1 µM", "remaining binding [%]": 100}
{"SMILES": "O=C(Nc1c[nH]nc1C(=O)NC1CCNCC1)c1cc(F)cc(F)c1", "target": "KIT V559D", "test": "binding, competition with immobilised ligand", "conditions": "1 µM", "remaining binding [%]": 100}
{"SMILES": "c1cncc(-c2cccc(Nc3nccc(NC4CCCCC4)n3)c2)c1", "target": "KIT D816H", "test": "binding, competition with immobilised ligand", "conditions": "10 µM", "remaining binding [%]": 13}
{"SMILES": "CN(C)c1nccc(-c2cnn3ncccc23)n1", "target": "KIT A829P", "test": "binding", "conditions": "1 µM", "remaining binding [%]": 81}
{"SMILES": "N#CC1(c2ccccn2)CCN(Cc2cc(C(=O)N3CCCC3)c(=O)n3ccccc23)CC1", "target": "KIT A829P", "test": "cell-free assay, competition with immobilised ligand", "conditions": "1 µM", "remaining binding [%]": 50}
{"SMILES": "C[C@@H]1CCN(c2nccc(-c3cnn4ncccc34)n2)C1", "target": "KIT D816H", "test": "binding", "conditions": "1 µM", "remaining binding [%]": 79}
{"SMILES": "CCN1CCN(Cc2ccc(C(=O)Nc3ccc(C)c(Oc4ccc5c(c4)CC(=O)N5)c3)cc2C(F)(F)F)CC1", "target": "KIT D816V", "test": "binding, competition with immobilised ligand", "conditions": "1 µM", "remaining binding [%]": 81}
{"SMILES": "O=C(NCC1CCOCC1)c1n[nH]cc1NC(=O)c1c(F)cccc1F", "target": "KIT autoinhibited", "test": "binding, competition with immobilised ligand", "conditions": "1 µM", "remaining binding [%]": 100}
{"SMILES": "C=CC(=O)N1CCC(C(=O)NCC(=O)N2CCN(c3nc(-c4cnc(N)nc4C(F)F)nc(N4CCOCC4)n3)CC2)CC1", "target": "KIT D816V", "test": "binding, competition with immobilised ligand", "conditions": "1 µM", "remaining binding [%]": 79}
{"SMILES": "CN(C)C(=O)Cn1cc(-c2nc(C3(c4ccc(-c5cnc(N)nc5)cc4)CC3)no2)cn1", "target": "KIT A829P", "test": "cell-free assay, competition with immobilised ligand", "conditions": "1 µM", "remaining binding [%]": 93}
{"SMILES": "Nc1ncc2c(n1)-c1c([nH]c3ccc(C#CC4CC4)cc13)CCCC2", "target": "KIT V559D", "test": "binding, competition with immobilised ligand", "conditions": "1 µM", "remaining binding [%]": 100}
{"SMILES": "COc1cnc(Nc2cccc(S(N)(=O)=O)c2)nc1N1CCN(c2ccccc2)C(=O)C1", "target": "KIT D816V", "test": "binding, competition with immobilised ligand", "conditions": "1 µM", "remaining binding [%]": 90}
{"SMILES": "c1cnn2ncc(-c3ccnc(N4CCC45COC5)n3)c2c1", "target": "KIT autoinhibited", "test": "binding", "conditions": "1 µM", "remaining binding [%]": 56}
{"SMILES": "O=C(c1ccc(Nc2nccc(-c3cc4ccccc4s3)n2)cc1)N1CCC(N2CCCC2)CC1", "target": "KIT", "test": "binding, competition with immobilised ligand", "conditions": "1 µM", "remaining binding [%]": 53}
{"SMILES": "CN(c1nccc(-c2cnn3ncccc23)n1)C1CC1", "target": "KIT autoinhibited", "test": "binding", "conditions": "1 µM", "remaining binding [%]": 100}
{"SMILES": "O=C(NCCCN1CCOCC1)c1ccc(Nc2nccc(-c3cc4ccccc4s3)n2)cc1", "target": "KIT V559D/V654A", "test": "binding, competition with immobilised ligand", "conditions": "1 µM", "remaining binding [%]": 56}
{"SMILES": "CNC(=O)[C@@H]1CC[C@@H](n2c(-c3ccc4cnccc4c3)nc3ccc(C(=O)NCc4cccc(C(N)=O)c4)cc32)C1", "target": "KIT V559D", "test": "binding, competition with immobilised ligand", "conditions": "1 µM", "remaining binding [%]": 100}
{"SMILES": "Cc1cnc(Nc2ccc(C(=O)N3CCC(N4CCCC4)CC3)cc2)nc1-c1cc2ccccc2s1", "target": "KIT D816V", "test": "binding, competition with immobilised ligand", "conditions": "1 µM", "remaining binding [%]": 5.2}
{"SMILES": "Cc1c(C(=O)O)cc(-c2ccc(C3CCNCC3)cc2)c2ccc(-c3ccc(C(F)(F)F)cc3)cc12", "target": "KIT V559D", "test": "binding, competition with immobilised ligand", "conditions": "1 µM", "remaining binding [%]": 100}
{"SMILES": "O=C(c1ccc(Nc2ncc(Cl)c(-c3ccc(Cl)s3)n2)cc1)N1CCC(N2CCCC2)CC1", "target": "KIT V559D/V654A", "test": "binding, competition with immobilised ligand", "conditions": "1 µM", "remaining binding [%]": 9.3}
{"SMILES": "O=c1nc(-c2ccccn2)sc2ccccc12", "target": "KIT V559D/V654A", "test": "binding, competition with immobilised ligand", "conditions": "1 µM", "remaining binding [%]": 100}
{"SMILES": "CN(CCCC(F)(F)F)c1nccc(-c2cnn3ncccc23)n1", "target": "KIT D816H", "test": "binding", "conditions": "1 µM", "remaining binding [%]": 77}
{"SMILES": "O=C(NCCCN1CCOCC1)c1ccc(Nc2ncc(Cl)c(-c3ccc(Cl)s3)n2)cc1", "target": "KIT V559D", "test": "binding, competition with immobilised ligand", "conditions": "1 µM", "remaining binding [%]": 0.05}
